# Published values from different studies.
# Target: Ephrin type-A receptor 5 (EPHA5, Homo sapiens, UniProt P54756)
Compound,assay,conditions,remaining binding
CNCc1ccccc1-c1csc([C@@H](C)Nc2nc(C)nc3cc(OC)c(OC)cc23)c1,"cell-free assay, competition with immobilised ligand",1 µM,88%
O=C(c1ccc(Nc2ncc(Cl)c(-c3ccc(Cl)s3)n2)cc1)N1CCC(N2CCCC2)CC1,"binding, competition with immobilised ligand",1 µM,98%
O=C(Nc1cnc(Oc2ccc(F)cc2)nc1)N1CCc2ncccc2[C@@H]1c1ccc(F)cc1,"cell-free assay, competition with immobilised ligand",1 µM,100%
CN(C)c1nccc(-c2cnn3ncccc23)n1,binding,1 µM,100%
O=C(Nc1c[nH]nc1C(=O)NC1CCNCC1)c1cc(F)cc(F)c1,"binding, competition with immobilised ligand",1 µM,100%
COc1ncc2cc3ccccc3nc2c1C#N,"cell-free assay, competition with immobilised ligand",5 µM,99%
CC1=C(C#N)[C@@H](c2ccc3[nH]nc(C)c3c2)C(C#N)=C(c2ccc(Cl)cc2)N1,"cell-free assay, competition with immobilised ligand",1 µM,100%
CN(C)c1ncc(F)c(-c2cnn3ncccc23)n1,binding,1 µM,100%
COc1cccc(CNC(=O)c2nc3scc(COCc4ccc(C(=O)O)cc4)c3c(=O)[nH]2)c1,"cell-free assay, competition with immobilised ligand",1 µM,98.5%
CCN1CCN(Cc2ccc(C(=O)Nc3ccc(C)c(Oc4ccc5c(c4)CC(=O)N5)c3)cc2C(F)(F)F)CC1,"binding, competition with immobilised ligand",1 µM,100%
COc1ccnn2ncc(-c3ccnc(N(C)C)n3)c12,binding,1 µM,100%
O=C(c1ccc(Nc2nccc(-c3cc4ccccc4s3)n2)cc1)N1CCC(N2CCCC2)CC1,"binding, competition with immobilised ligand",1 µM,100%
Cc1cc(C)c(-n2ccn3nc(-c4cccnc4)cc23)cc1NC(=O)c1cc(C#N)cc(S(F)(F)(F)(F)F)c1,"cell-free assay, competition with immobilised ligand",0.1 µM,92.4%
CN(CCCC(F)(F)F)c1nccc(-c2cnn3ncccc23)n1,binding,1 µM,100%
COc1cnc(Nc2cccc(S(N)(=O)=O)c2)nc1N1CCN(c2ccccc2)C(=O)C1,"binding, competition with immobilised ligand",1 µM,100%
Cc1nc(Cc2cccc(C(F)(F)F)c2)sc1-c1ccc(C(N)=O)nc1,"cell-free assay, competition with immobilised ligand",1 µM,100%
c1cnn2ncc(-c3ccnc(N4CCC45COC5)n3)c2c1,binding,1 µM,99%
O=C(c1ccc(Nc2ncc(Cl)c(-c3cc4ccccc4s3)n2)cc1)N1CCC(N2CCCC2)CC1,"binding, competition with immobilised ligand",1 µM,86%
N[C@@H]1CCN(c2nccc(-c3cnn4ncccc34)n2)C1,binding,1 µM,100%
Nc1ncc2c(n1)-c1c([nH]c3ccc(C#CC4CC4)cc13)CCCC2,"binding, competition with immobilised ligand",1 µM,97%
